Test results as given in ChEMBL document CHEMBL1123309, “Esters and lactones of phenolic amino carboxylic acids: prodrugs for iron chelation” (J Med Chem, 1986).
Values joined by “and” are separate entries in the source; they are usually repeats but may differ in a detail not shown here. Equal values may be shown once.

Assays:
[1] = Half life was determined titrimetrically at pH 10.5 in the absence of metal ironHalf life was determined Spectrophotometrically; type: ADME
[2] = Half life was determined titrimetrically at pH 10.5 in the presence of Fe(III)Half life was determined (measured in water); type: ADME; details: pH 7.5, in the assay text read “pH 7.5” for “pH 10.5”
Procedure, shortened: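 Metal and chelator were each 5 × 10⁻⁴ M. Constant pH was held with 0.05 M NaOH. Hydrolysis rate came from base consumption, with first-order kinetics.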

[3] = First order rate constant was determined titrimetrically at pH 10.5 in the absence of metal iron; type: ADME
[4] = tested on: Mus musculus; assay: BDF1 male mice were administered with 200 mg/kg orally and percent change in iron levels was determined in Spleen; type: functional; details: route oral
Procedure, shortened: (§1)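 Male BDF1 mice made iron-overloaded by transfusion of washed, heat-treated (50 °C, 30 min) canine red cells. Dosing began 2 days after the last transfusion, once daily for 7 days, in distilled water or 2% Polysorbate 80 suspension. Daily group urine was collected. Pooled feces were digested in 1 N HCl (90 °C, 30 min). Liver and spleen were homogenized in saline. Iron was measured by atomic absorption and expressed as % change vs transfused controls.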

[5] = tested on: Mus musculus; assay: BDF1 male mice were administered with 200 mg/kg orally and percent change in iron levels was determined in Feces; type: functional; details: route oral; procedure, shortened: as §1
[6] = tested on: Mus musculus; assay: BDF1 male mice were administered with 200 mg/kg orally and percent change in iron levels was determined in Liver; type: functional; details: route oral; procedure, shortened: as §1
[7] = tested on: Mus musculus; assay: BDF1 male mice were administered with 25 mg/kg orally and percent change in iron levels was determined in Feces; type: functional; details: route oral
Procedure, shortened: (§2)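 Hypertransfused male BDF1 mice (canine red cells, washed and heated at 50 °C for 30 min) were dosed orally for 7 days with compound in distilled water or a fine suspension with Polysorbate 80 (2% final). Daily group urine and pooled feces (1 N HCl digest, 90 °C, 30 min, triplicate) were collected, and liver and spleen were homogenized. Iron was measured by atomic absorption and reported as % change vs transfused control.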

[8] = tested on: Mus musculus; assay: BDF1 male mice were administered with 25 mg/kg orally and percent change in iron levels was determined in Spleen; type: functional; details: route oral; procedure, shortened: as §2
[9] = tested on: Mus musculus; assay: BDF1 male mice were administered with 25 mg/kg orally and percent change in iron levels was determined in Urine; type: functional; details: route oral; procedure, shortened: as §2
[10] = tested on: Mus musculus; assay: BDF1 male mice were administered with 50 mg/kg orally and percent change in iron levels was determined in Urine; type: functional; details: route oral; procedure, shortened: as §2
[11] = tested on: Mus musculus; assay: BDF1 male mice were administered with 200 mg/kg orally and percent change in iron levels was determined in Urine; type: functional; details: route oral; procedure, shortened: as §1
[12] = tested on: Mus musculus; assay: BDF1 male mice were administered with 50 mg/kg orally and percent change in iron levels was determined in Feces; type: functional; details: route oral; procedure, shortened: as §2
[13] = tested on: Mus musculus; assay: BDF1 male mice were administered with 50 mg/kg orally and percent change in iron levels was determined in Liver; type: functional; details: route oral; procedure, shortened: as §2
[14] = tested on: Mus musculus; assay: BDF1 male mice were administered with 50 mg/kg orally and percent change in iron levels was determined in Spleen; type: functional; details: route oral; procedure, shortened: as §2
[15] = tested on: Mus musculus; assay: BDF1 male mice were administered with 100 mg/kg orally and percent change in iron levels was determined in Feces; type: functional; details: route oral; procedure, shortened: as §1
[16] = tested on: Mus musculus; assay: BDF1 male mice were administered with 100 mg/kg orally and percent change in iron levels was determined in Liver; type: functional; details: route oral; procedure, shortened: as §1
[17] = tested on: Mus musculus; assay: BDF1 male mice were administered with 100 mg/kg orally and percent change in iron levels was determined in Spleen; type: functional; details: route oral; procedure, shortened: as §1
[18] = tested on: Mus musculus; assay: BDF1 male mice were administered with 100 mg/kg orally and percent change in iron levels was determined in Urine; type: functional; details: route oral; procedure, shortened: as §1
[19] = tested on: Mus musculus; assay: BDF1 male mice were administered with the compound orally and number of survivors at a dose 25 mg/kg peroral was determined out of 10 tested; type: functional; details: route oral
Procedure, shortened: (§3)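 Male BDF1 mice were iron-loaded by transfusion of canine red cells. The cells were heparinised, washed twice in isotonic saline and heated at 50 °C for 30 min. Dosing started two days after the last transfusion, once daily for 7 consecutive days. Compounds were given in distilled water or as a fine aqueous suspension with Polysorbate 80 (2% final). Toxic signs were recorded daily and survivors counted per group.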

[20] = tested on: Mus musculus; assay: BDF1 male mice were administered with the compound orally and number of survivors was determined out of 10 tested at a dose 100 mg/kg peroral; type: functional; details: route oral; procedure, shortened: as §3
[21] = tested on: Mus musculus; assay: BDF1 male mice were administered with the compound orally and number of survivors was determined out of 10 tested at a dose 200 mg/kg peroral; type: functional; details: route oral; procedure, shortened: as §3
[22] = tested on: Mus musculus; assay: BDF1 male mice were administered with the compound orally and number of survivors was determined out of 10 tested at a dose 50 mg/kg peroral; type: functional; details: route oral; procedure, shortened: as §3
[23] = Compound was evaluated for lethal dose after intraperitoneal administration using iron overload rat model; type: toxicity, organism-based; details: in vivo, ip
[24] = tested on: Rattus norvegicus; assay: Percent change in iron levels was determined in feces using iron overload rat model where the route of administration is Intraperitoneal; type: functional
[25] = tested on: Rattus norvegicus; assay: Percent change in iron levels was determined in feces using iron overload rat model where the route of administration is Peroral; type: functional
[26] = tested on: Rattus norvegicus; assay: Percent change in iron levels was determined in urine using iron overload rat model where the route of administration is Intraperitoneal; type: functional
[27] = tested on: Rattus norvegicus; assay: Percent change in iron levels was determined in urine using iron overload rat model where the route of administration is Peroral; type: functional
[28] = tested on: Mus musculus; assay: BDF1 male mice were administered with 25 mg/kg orally and percent change in iron levels was determined in Liver; type: functional; details: route oral; procedure, shortened: as §2
[29] = First order rate constant was determined titrimetrically at pH 7.5 in the presence of Co(II)
[30] = First order rate constant was determined titrimetrically at pH 7.5 in the presence of Cu(II)
[31] = First order rate constant was determined titrimetrically at pH 7.5 in the presence of Zn(II)
[32] = Half life was determined titrimetrically at pH 7.5 in the presence of Cu(II) Half life was determined
[33] = Half life was determined titrimetrically at pH 7.5 in the presence of Fe(III)Half life was determined
[34] = Half life was determined titrimetrically at pH 7.5 in the presence of Co(II)Half life was determined (measured in water)
[35] = Half life was determined titrimetrically at pH 7.5 in the presence of Zn(II)Half life was determined (measured in water)
[36] = tested on: Mus musculus; assay: BDF1 male mice were administered with 200 mg/kg intraperitoneally and percent change in iron levels was determined in Feces; type: functional; details: route intraperitoneal; procedure, shortened: as §1
[37] = tested on: Mus musculus; assay: BDF1 male mice were administered with 200 mg/kg intraperitoneally and percent change in iron levels was determined in Spleen; type: functional; details: route intraperitoneal; procedure, shortened: as §1
[38] = tested on: Mus musculus; assay: BDF1 male mice were administered with 200 mg/kg intraperitoneally and percent change in iron levels was determined in Urine; type: functional; details: route intraperitoneal; procedure, shortened: as §1
[39] = tested on: Mus musculus; assay: BDF1 male mice were administered reduced to 100 mg/kg on day 4 intraperitoneally and percent change in iron levels was determined in Feces; type: functional; details: route oral, in the assay text read “orally” for “intraperitoneally”; procedure, shortened: as §1
[40] = tested on: Mus musculus; assay: BDF1 male mice were administered reduced to 100 mg/kg on day 4 intraperitoneally and percent change in iron levels was determined in Liver; type: functional; details: route oral, in the assay text read “orally” for “intraperitoneally”; procedure, shortened: as §1
[41] = tested on: Mus musculus; assay: BDF1 male mice were administered reduced to 100 mg/kg on day 4 intraperitoneally and percent change in iron levels was determined in Spleen; type: functional; details: route oral, in the assay text read “orally” for “intraperitoneally”; procedure, shortened: as §1
[42] = tested on: Mus musculus; assay: BDF1 male mice were administered reduced to 100 mg/kg on day 4 intraperitoneally and percent change in iron levels was determined in Urine; type: functional; details: route oral, in the assay text read “orally” for “intraperitoneally”; procedure, shortened: as §1
[43] = tested on: Mus musculus; assay: BDF1 male mice were administered with 200 mg/kg intraperitoneally and number of survivors was determined out of 10 tested; type: functional; details: route intraperitoneal, 200 mg/kg; procedure, shortened: as §3
[44] = tested on: Mus musculus; assay: BDF1 male mice were administered with 25 mg/kg orally and percent change in iron levels was determined in spleen; type: functional; details: dose 200 mg/kg; route intraperitoneal; in the assay text read “200 mg/kg intraperitoneally” for “25 mg/kg orally”
[45] = tested on: Mus musculus; assay: BDF1 male mice were administered with 50 mg/kg orally and percent change in iron levels was determined in spleen; type: functional; details: dose 375 mg/kg; route intraperitoneal; in the assay text read “375 mg/kg intraperitoneally” for “50 mg/kg orally”
[46] = tested on: Mus musculus; assay: BDF1 male mice were administered with 200 mg/kg orally and percent change in iron levels was determined in spleen; type: functional; details: route oral; procedure, shortened: as §1
[47] = tested on: Mus musculus; assay: BDF1 male mice were administered with 100 mg/kg orally and percent change in iron levels was determined in spleen; type: functional; details: dose 400 mg/kg; route oral; in the assay text read “400 mg/kg” for “100 mg/kg”; procedure, shortened: as §1
[48] = tested on: Mus musculus; assay: BDF1 male mice were administered with the compound and number of survivors was determined out of 10 tested at a dose 200 mg/kg peroral; type: functional; details: route oral; procedure, shortened: as §3
[49] = tested on: Mus musculus; assay: BDF1 male mice were administered with the compound and number of survivors was determined out of 10 tested at a dose 400 mg/kg peroral; type: functional; details: route oral; procedure, shortened: as §3
[50] = tested on: Mus musculus; assay: BDF1 male mice were administered with the compound and number of survivors was determined out of 10 tested at a dose 375 mg/kg intraperitoneal

COC(=O)CN(CCN(CC(=O)OC)Cc1ccccc1O)Cc1ccccc1O
half-life [1]: 3.57 h
half-life [2]: 5.4 min
10E2 k1 [3]: 0.325 min⁻¹
Iron change [4]: -29%
Iron change [5]: -71%
Iron change [6]: -53%
Iron change [7]: -10%
Iron change [8]: -7%
Iron change [9]: 30%
Iron change [10]: 49%
Iron change [11]: 127%
Iron change [12]: 8%
Iron change [13]: -27%
Iron change [14]: -12%
Iron change [15]: -2%
Iron change [16]: -42%
Iron change [17]: -12%
Iron change [18]: 34%
No. of survivors [19]: 10
No. of survivors [20]: 10
No. of survivors [21]: 10
No. of survivors [22]: 10
LD50 [23]: ≥ 800 mg/kg
Iron change [24]: 390%
Iron change [25]: 369%
Iron change [26]: 694%
Iron change [27]: 588%
Iron change [28]: -20%
10E2 k1 [29]: 0.436 min⁻¹
10E2 k1 [30]: 0.513 min⁻¹
10E2 k1 [31]: 3.66 min⁻¹
half-life [32]: 2.25 h
half-life [33]: 0.328 h
half-life [34]: 2.72 h
half-life [35]: 0.318 h

COC(=O)C(NCCNC(C(=O)OC)c1ccccc1O)c1ccccc1O (stereo not drawn)
LD50 [23]: ≥ 800 mg/kg
Iron change [24]: 104%
Iron change [25]: 89%
Iron change [26]: 188%
Iron change [27]: 115%

O=C(O)CN(CCN(CC(=O)O)Cc1ccccc1O)Cc1ccccc1O
Iron change [36]: 38%
Iron change [37]: -5%
Iron change [38]: 50%
Iron change [39]: -7%
Iron change [40]: -3%
Iron change [41]: -9%
Iron change [42]: 14%
No. of survivors [43]: 10 and 9
LD50 [23]: ≥ 800 mg/kg
Iron change [24]: 195%
Iron change [25]: 53%
Iron change [26]: 196%
Iron change [27]: 40%

COC(=O)CN(CCN(CC(=O)OC)Cc1ccccc1OC(C)=O)Cc1ccccc1OC(C)=O [DIMETHYL ESTER]
Iron change [5]: -41%
Iron change [6]: -40%
Iron change [44]: -22%
Iron change [45]: -5%
Iron change [11]: 138%
Iron change [46]: -13%
Iron change [47]: -46%
No. of survivors [48]: 10
No. of survivors [49]: 6
No. of survivors [50]: 10
